RanGTP-Imp inh: inhibitors of RanGTP-importin-beta interaction, primary screen, biochemical, FRET, CFP-Ran, YFP-importin-beta, homogeneous; AID 2216, 2009; cell-free CFP-Ran/YFP-importin-beta FRET ratio; 300,000 tested, 1.1% active; Ran GTPase (GTP-bound) - importin-beta complex; inhibition, % (test concentration not listed);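 active = more than half of the replicate wells show a fall in the fluorescence ratio signal beyond about 16%, limit read from the data, passing the limit was not always enough; inconclusive = exactly half of the replicate wells pass the set limit; inactive = fewer than half of replicates pass the limit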;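 note: 0% = DMSO wells and 100% = Ran loaded with GDP instead of GTP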
Runt-CBFb FRET: inhibitors of RUNX1 Runt–CBFb binding, primary screen, biochemical, FRET, Cerulean-Runt, Venus-CBFb, uHTS | 220,000 tested, 0.46% active | inhibition, % at 20 µM | Runt-related transcription factor 1 (Homo sapiens) + Core-binding factor subunit beta … | Cerulean-Runt/Venus-CBFb FRET ratio 530/480, 1 h;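 active = inhibition over about 50% at 20 µM in the single-dose screen, limit read from the data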;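 note: 0% = DMSO wells and 100% = excess unlabeled CBFb competitor control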
Target sequence (Q01196 whole entry, looked up): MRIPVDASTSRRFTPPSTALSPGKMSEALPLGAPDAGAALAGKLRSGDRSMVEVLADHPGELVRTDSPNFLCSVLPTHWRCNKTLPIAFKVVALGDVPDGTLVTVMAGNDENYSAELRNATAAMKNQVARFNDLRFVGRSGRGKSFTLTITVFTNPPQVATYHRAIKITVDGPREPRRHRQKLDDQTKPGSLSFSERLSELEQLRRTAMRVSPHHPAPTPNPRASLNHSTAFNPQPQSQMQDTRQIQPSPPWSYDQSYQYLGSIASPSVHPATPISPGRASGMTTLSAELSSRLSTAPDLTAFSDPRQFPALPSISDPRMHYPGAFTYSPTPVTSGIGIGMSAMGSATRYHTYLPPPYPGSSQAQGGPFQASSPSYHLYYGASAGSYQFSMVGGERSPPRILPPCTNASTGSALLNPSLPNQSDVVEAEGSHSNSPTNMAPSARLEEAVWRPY
Target sequence (Q13951 whole entry, looked up): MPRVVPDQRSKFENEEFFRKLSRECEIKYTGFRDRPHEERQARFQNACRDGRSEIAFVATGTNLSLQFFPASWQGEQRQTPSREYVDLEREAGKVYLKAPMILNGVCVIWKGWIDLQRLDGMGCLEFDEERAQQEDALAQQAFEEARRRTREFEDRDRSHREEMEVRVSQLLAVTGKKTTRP
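Assay system: Cerulean-Runt domain / Medium: Tris 50 mM pH 7.5, KCl, K2SO4, 0.01% BSA / Timing: protein complex preformed 1 h, compound exposure 1 h, room temperature, dark / Measured by: FRET, excitation 422 nm, emission at 530 and 480 nm / Evaluation: loss of energy transfer signal / Control set: 5 µM unlabeled CBFb as full-inhibition high control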
Rce1 inh: yeast Rce1p protease inhibitors, primary screen, biochemical, fluorescence, cell-free homogeneous | CAAX prenyl protease 2 (Saccharomyces cerevisiae (strain ATCC 204508 / S288c)), Q03530 | yeast membranes, quenched prenylated peptide cleavage fluorescence | calls only | 290,000 tested, 0.27% active | AID 2563, 2010;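 active = fall in fluorescence gain of 50% or more versus controls, with final raw signal at or below 3038400; inconclusive = same 50% fall but final raw signal above 3038400; inactive = fall in fluorescence gain under 50%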;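 note: plate controls were neutral control wells for no effect and wells lacking membranes for full effect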
Runt-SMMHC FRET: inhibitors of RUNX1 Runt–CBFb-SMMHC binding, primary screen, biochemical, FRET, Cerulean-Runt, Venus-CBFb-SMMHC, uHTS; inhibition, % at 20 µM; Cerulean-Runt/Venus-CBFb-SMMHC FRET ratio 530/480, 1 h; Runt-related transcription factor 1 (Homo sapiens) + Core-binding factor subunit beta …; AID 1434, 2008; 220,000 tested, 0.74% active;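 active = mean inhibition across duplicate retests at 20 µM reaching about 50%, limit read from the data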;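 note: 0% = DMSO wells and 100% = wells with excess untagged CBFb-SMMHC; inhibitors lower the FRET ratio by blocking Runt binding to CBFb-SMMHC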
Vif imaging: HIV Vif self-association inhibitors, primary screen, imaging, HEK293T, single point. inhibition, % at 7.49 µM. 340,000 tested, 0.35% active. HEK293T cells, Vif self-association by quenched fluorescence, 24 h; in the data active = inhibition above about 50%, passing the limit was not always enough; inconclusive = no clear call, values can overlap the other calls; inactive = below about 31%
The depositor's hits bear a star. Shown are actives, neighbours in structure and some others; about 1.7% of the full set was active somewhere.

For CCCCOc1ccc(Cc2c(COCC)[nH]c(=S)[nH]c2=O)cc1 the results were RanGTP-Imp inh 0.7, Runt-CBFb FRET 2.2, Rce1 inh active, Runt-SMMHC FRET 2.1 and Vif imaging -17.3.
`COc1ccccc1CNC(=O)Nc1nnc([C@H]2C[C@H](O)[C@@H](CO)O2)s1` gave Vif imaging -0.2.
`Oc1sc(C=Nc2ccccc2)c2ccccc12` gave RanGTP-Imp inh 0.6, Runt-CBFb FRET -34.9, Rce1 inh inactive, Runt-SMMHC FRET -111.5 and Vif imaging 9.1.
O=C(Nc1ccc(S(=O)(=O)Nc2ncccn2)cc1)c1cccc(S(=O)(=O)N2CCOCC2)c1 was read as RanGTP-Imp inh 3.1, Runt-CBFb FRET -0.7, Rce1 inh inactive, Runt-SMMHC FRET -1.2 and Vif imaging -5.7.
Screening Cc1ccc(C(=O)Nc2c3c(nn2C(C)(C)C)CS(=O)(=O)C3)cc1C returned RanGTP-Imp inh -1.8, Runt-CBFb FRET 98.1*, Rce1 inh inactive, Runt-SMMHC FRET 6.1 and Vif imaging 6.6.
Screening Cc1cc(S(=O)(=O)N2CCCCC2)ccc1OCC(=O)N1CCOCC1 returned RanGTP-Imp inh 3.9, Rce1 inh inactive and Vif imaging 11.5.
`Cn1c2c(c(=O)n(C)c1=O)NC1(N2)C(=O)Nc2ccccc21` (stereo unspecified) gave RanGTP-Imp inh 36.8*, Runt-CBFb FRET 1.1, Rce1 inh inactive, Runt-SMMHC FRET -7.4 and Vif imaging -6.9.
For COc1ccc(C2C(C#N)=C(N)Oc3cc(O)ccc32)cc1Cl (stereo unspecified) the results were RanGTP-Imp inh 59.1*, Rce1 inh inactive and Vif imaging -12.3.
`Cc1[nH]n(-c2ccccc2)c(=S)c1C=Nc1ccc([N+](=O)[O-])cc1` gave Runt-CBFb FRET -7.4, Runt-SMMHC FRET 73.8* and Vif imaging -7.2.
Screening COc1cc(-c2ccc3c(=O)c4ccccc4n(C)c3c2)cc(OC)c1OC returned RanGTP-Imp inh 57.0*, Rce1 inh inactive and Vif imaging -1.8.
Screening COc1cccc(-c2cc(=O)c3cc(NC(=O)c4ccccc4)ccc3[nH]2)c1 returned RanGTP-Imp inh -2.8, Runt-CBFb FRET -3.3, Rce1 inh inactive, Runt-SMMHC FRET -1.9 and Vif imaging 193.7*.
CCOC(=O)c1c2n(c3ccc(O)cc13)CCCCC2 was read as RanGTP-Imp inh 22.0*, Runt-CBFb FRET -1.7, Rce1 inh inactive, Runt-SMMHC FRET -4.0 and Vif imaging 0.7.
Nc1c(C(=O)NCc2ccco2)c2nc3ccccc3nc2n1CCc1ccccc1F was read as RanGTP-Imp inh 50.2*, Runt-CBFb FRET 30.5, Rce1 inh inactive and Vif imaging 17.1.
For Cc1ccc(NC(=O)CCc2ccc(S(=O)(=O)NC3CCCCC3)cc2)cc1 the results were RanGTP-Imp inh 1.9, Runt-CBFb FRET -3.1, Rce1 inh active, Runt-SMMHC FRET -1.1 and Vif imaging -2.0.
`O=C(/C=C/c1ccccc1)c1ccccc1` gave RanGTP-Imp inh 4.3, Runt-CBFb FRET -1.1, Rce1 inh inactive, Runt-SMMHC FRET -0.9 and Vif imaging -3.6.
For Nc1c(C(=O)NCc2ccccc2)sc2nc(N3CCOCC3)c3c(c12)CCCC3 the results were RanGTP-Imp inh 1.4, Runt-CBFb FRET 6.7, Rce1 inh active and Runt-SMMHC FRET 23.2.
`Clc1ccc2c(c1)C(c1cccs1)=NNC(c1cccnc1)=N2` gave RanGTP-Imp inh -1.7, Runt-CBFb FRET -6.9, Rce1 inh inactive, Runt-SMMHC FRET -3.0 and Vif imaging -3.2.
O=C(CCS(=O)(=O)c1ccc(F)cc1)Nc1nccs1 was read as Vif imaging -1.3.
COC(=O)C1CC(=O)N(c2ccc(C)cc2)C1 (stereo unspecified) was read as RanGTP-Imp inh 1.0, Runt-CBFb FRET 1.3, Rce1 inh inactive, Runt-SMMHC FRET 1.5 and Vif imaging -1.7.
Cc1cccc(N=NC(=S)NNc2cccc(C)c2)c1 was read as Vif imaging 10.2.
Screening COc1ccc(C2OC34CCCCC3C(C#N)(C#N)C2(C#N)C(=N)O4)cc1 (stereo unspecified) returned RanGTP-Imp inh 43.3*, Runt-CBFb FRET 32.3, Rce1 inh inactive and Runt-SMMHC FRET 76.8*.
Screening O=S(=O)(CC(CN1CCOCC1)N1CCOCC1)c1ccccc1 (stereo unspecified) returned RanGTP-Imp inh 0.2, Runt-CBFb FRET -1.0, Rce1 inh active, Runt-SMMHC FRET -1.6 and Vif imaging 1.7.
Screening COCCn1c(-c2ccco2)nc2nc3ccccc3nc21 returned RanGTP-Imp inh 19.5*, Runt-CBFb FRET 7.7, Rce1 inh inconclusive, Runt-SMMHC FRET 65.6* and Vif imaging 36.5.
Screening CCCCN(C(=O)C1CSC2(C)CCC(=O)N12)c1c(N)n(CC(C)C)c(=O)[nH]c1=O (stereo unspecified) returned Vif imaging 4.1.
CCOC(=O)c1c(NC(=O)CCC(=O)N2CCOCC2)sc2c1CC(C)(C)OC2 was read as RanGTP-Imp inh 1.6, Runt-CBFb FRET -3.3, Rce1 inh inactive, Runt-SMMHC FRET -0.2 and Vif imaging 55.5*.
CCCCSc1nnc(CCC)n1N was read as RanGTP-Imp inh -1.6, Runt-CBFb FRET -5.5, Rce1 inh inactive, Runt-SMMHC FRET -1.2 and Vif imaging -17.7.
O=C1CCC(C(=O)N2CCCC(C(=O)c3ccc4c5c(cccc35)CC4)C2)=NN1 (stereo unspecified) was read as RanGTP-Imp inh -0.3, Runt-CBFb FRET 0.0, Rce1 inh inactive, Runt-SMMHC FRET -0.5 and Vif imaging 1.2.
For COc1ccc(S(=O)(=O)N(CC(=O)NC2CCCCC2)c2ccc(F)cc2)cc1 the results were RanGTP-Imp inh 3.8, Rce1 inh inactive and Vif imaging 11.3.
`Cc1c(C(=O)NCC2CCCO2)oc2ccc(Br)cc12` (stereo unspecified) gave RanGTP-Imp inh 0.2, Rce1 inh inactive and Vif imaging 0.0.
For COc1ccccc1CC(=O)Nc1ccon1 the results were RanGTP-Imp inh -1.5, Rce1 inh inactive and Vif imaging 56.1*.
For O=c1cc(Nc2cccc(Br)c2)[nH]c(=O)[nH]1 the results were RanGTP-Imp inh -2.5, Runt-CBFb FRET -0.1, Rce1 inh inactive, Runt-SMMHC FRET 4.2 and Vif imaging -1.9.

Screens (PubChem)
